Ecoli WT expand – growth inhibitors of wild-type E. coli, primary screen, strain BW25113, expanded library, OD600; OD600 absorbance; growth inhibition, % at 100 µM; hit rate 0.15% among 98,000; AID 710, 2007;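 active = growth inhibition above about 50% at one test dose, limit read from the data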;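 also: growth measured after 20 h incubation at 37 °C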
WNV protease inh – inhibitors of WNV NS2B-NS3 protease, primary screen, biochemical, fluorogenic substrate. Genome polyprotein (West Nile virus), P06935. AID 577, 2007. fluorogenic substrate Ex360/Em465; stronger effect = lower value. hit rate 0.18% among 65,000. z-score (no concentration beside the values); in the data active = z-score below about -3
M1 ag – M1 muscarinic receptor agonists, primary screen, CHO-M1 cells, Fluo-4 calcium, agonist mode. Muscarinic acetylcholine receptor M1. Fluo-4 calcium fluorescence; stronger effect = higher value. B-score at 10 µM. hit rate 3% among 64,000. AID 626, 2007;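 active = fluorescence rise, raw or as B-score row- and column-corrected plate score, outside the 99.7% band of its plate's samples, either direction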
tolC growth inh – growth inhibitors of E. coli tolC mutant, primary screen, strain BW25113 ΔtolC::kan, 384-well; hit rate 2.2% among 65,000; growth inhibition, % at 10 µM (by protocol); OD615; AID 573, 2007;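 active = growth inhibition at or above a cutoff equal to the mean over every tested compound plus 3 SD, cut at about 60% in these data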;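 also: growth measured after 20 h incubation at 37 °C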
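System: E. coli ΔtolC::kan strain BW25113; Buffer or medium: LB broth supplemented with 50 µg/mL kanamycin; Compound: 10 µM final, single dose; Incubation: bacterial growth with compound for 20 h at 37 °C; Signal: A615 absorbance measurement; Evaluation: growth inhibition in percent.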
AP complement – alternative complement pathway inhibitors, primary screen, biochemical, ELISA, human serum, orthogonally pooled compounds. AID 1235, 2008. inhibition, % at 5 µM. hit rate 0.08% among 62,000. LPS-coated ELISA, C3 deposition; tested in compound mixtures;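 active = inhibition above 30% in each of the two pooled mixtures holding the compound, so the lower value exceeds 30%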;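 also: 0% = serum in Mg-EGTA without compound and 100% = EDTA serum blank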
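Assay system: Human serum alternative complement pathway, C3 deposition on LPS-coated wells | Incubation: 1 h serum-compound exposure at 37 °C | Doses: 5 µM per compound in ten-compound mixtures | Read-out: Percent inhibition | Technique: ELISA with HRP anti-human C3 antibody, TMB substrate, absorbance 450 nm | Replication: Two pool placements per compound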
M1 antagonist – antagonists of rat M1 muscarinic receptor; Muscarinic acetylcholine receptor M1 (Rattus norvegicus), P08482; CHO-M1 cells, Fluo-4 calcium, ACh EC80 antagonist mode; stronger effect = lower value; AID 628, 2007; B-score at 10 µM; hit rate 3.4% among 64,000;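 active = calcium fluorescence response, raw or row-and-column corrected B-score, differing from the plate sample mean either way at a set confidence level, mostly lower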
Target sequence (P08482 whole entry, looked up): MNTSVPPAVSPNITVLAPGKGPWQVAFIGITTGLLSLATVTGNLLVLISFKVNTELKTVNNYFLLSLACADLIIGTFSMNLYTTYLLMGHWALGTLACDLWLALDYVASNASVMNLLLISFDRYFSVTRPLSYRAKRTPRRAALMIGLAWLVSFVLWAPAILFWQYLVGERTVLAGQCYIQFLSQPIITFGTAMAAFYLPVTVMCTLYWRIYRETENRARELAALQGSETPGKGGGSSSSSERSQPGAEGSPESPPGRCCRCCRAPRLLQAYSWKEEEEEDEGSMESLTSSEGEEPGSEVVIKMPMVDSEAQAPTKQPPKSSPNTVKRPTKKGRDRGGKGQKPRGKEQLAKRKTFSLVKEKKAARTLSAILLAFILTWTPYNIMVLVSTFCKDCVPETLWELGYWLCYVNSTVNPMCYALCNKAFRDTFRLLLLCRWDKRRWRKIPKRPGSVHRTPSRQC
M1 antag confirm – rat M1 muscarinic receptor antagonists, confirmation, CHO cells, Fluo-4 calcium, duplicate; AID 677, 2007; hit rate 43% among 1,700; shares compounds with M1 antagonist; ACh EC80 antagonism; stronger effect = lower value; calcium response (max-min fluorescence) at 10 µM;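 active = calcium response below the same-plate mean of wells given acetylcholine alone at its 80%-effect dose, minus 3 SD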;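 also: raw fluorescence intensity difference in arbitrary instrument units and not normalized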
mGluR4 antag – human mGluR4 response to M1 antagonist hits, M1 allosteric modulator project, cell-based, antagonist mode, secondary assay 1 | fluorescence response (max-min) at 10 µM | CHO-mGluR4 calcium flux, Fluo-4 fluorescence, glutamate EC80; stronger effect = lower value | hit rate 0.9% among 1,700 | shares compounds with M1 antagonist;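 active = fluorescence response below the plate's average for near-maximal glutamate wells, less 3 SD of those wells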;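 also: raw unnormalized fluorescence span taken in the window right after glutamate addition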
Starred values were filed as active, the others as inactive; · = not tested or not shown. Hits are enriched below; roughly 5.2% of the tested compounds scored in any of these assays.

SMILES | Ecoli WT expand | WNV protease inh | M1 ag | tolC growth inh | AP complement | M1 antagonist | M1 antag confirm | mGluR4 antag
O=C(CSc1nc(C2CC2)nc2ccccc12)N1c2ccccc2Sc2ccc(C(F)(F)F)cc21 | -4.0 | · | · | · | · | · | · | ·
COC(=O)CSc1nc2sc3c(c2c(=O)n1C1CCCCC1)CCN(C)C3 | 3.0 | 0.39 | -2.73* | 23.0 | 8.3 | -2.68* | 486* | 261
c1ccc(CCN2CN(CCCN3CCOCC3)c3nc4ccccc4n3C2)cc1 | 4.0 | 0.37 | -0.233 | 3.6 | 2.4 | -1.94* | 442 | 187
NC(=O)c1oc2ccccc2c1NC(=O)c1nc2ccccc2s1 | -4.0 | 0.67 | -0.0593 | -8.5 | 6.4 | -0.0127 | · | ·
O=C(NCCN1CCOCC1)c1ccc2c(c1)N(Cc1ccc(F)cc1)C(=O)CS2 | -8.0 | 0.57 | 0.465 | -7.0 | -0.3 | -9.13* | 398* | 214
CCOCCCNC(=O)NC12CC3CC(CC(C3)C1)C2 | 1.0 | -0.09 | 0.459 | -12.3 | 3.2 | -5.14* | 591 | 266
Cc1ccc(C(=O)Nc2nc(C(C)(C)C)cs2)s1 | 8.0 | · | · | · | · | · | · | ·
CCC1(C)Cc2ccccc2-c2nc3n(c(=O)c21)CCCCC3 (stereo not given) | 2.0 | -0.01 | -1.37 | 100.0* | 15.0 | -3.99* | 420* | 215
Cc1cc(OCC(=O)N2CCc3ccccc3C2)c2c(-c3ccccc3)cc(=O)oc2c1 | -19.0 | · | · | · | · | · | · | ·
CCOC(=O)N1CCN(C(=O)c2ccc3c(c2)ncn3C2CCCC2)CC1 | 2.0 | -1.07 | 1.55 | -2.6 | 12.4 | -2.28* | 438 | 211
CCOC(=O)CSC1=C(C#N)C(c2ccccc2C)C2=C(CCCC2=O)N1 (stereo not given) | -3.0 | 0.16 | -0.362 | -1.4 | 8.4 | -0.0609 | · | ·
Cc1ccc(S(=O)(=O)NC2=NCN(C3CCN(Cc4ccccc4)CC3)CN2)cc1 | -19.0 | -0.55 | 0.586 | -1.5 | 5.4 | -3.2* | 449 | 201
Cc1cc([N+](=O)[O-])cnc1NC(C)c1ccccc1 (stereo not given) | -5.0 | · | · | · | · | · | · | ·
CNC(=O)c1ccsc1NC(=O)c1ccc(Cl)s1 | -11.0 | -1.32 | 0.615 | 22.7 | 12.6 | -0.0268 | · | ·
CCN(CC)C(=O)C1CCCN(C/C=C/c2ccccc2)C1 (stereo not given) | -6.0 | 0.66 | 3.99 | -15.2 | -7.5 | -2.74* | 566 | 240
Cc1nnc(SCC(=O)Nc2ccc(S(=O)(=O)N3CCCC3)cc2)n1N | -1.0 | 0.36 | -0.0329 | 11.0 | -4.7 | -4.66* | 276* | 241
O=c1c2ccccc2nc(SCc2cn3ccsc3n2)n1-c1ccccc1 | -15.0 | -0.58 | · | 44.3 | 20.5 | · | · | ·
O=C1c2cnc3nc(SCc4ccc(Cl)cc4)nn3c2CC2c3ccccc3CCN12 (stereo not given) | -6.0 | · | · | · | · | · | · | ·
CCN(Cc1ccccc1)C(c1cc2ccc(C)cc2[nH]c1=O)c1nnnn1CCOC (stereo not given) | 17.0 | · | · | · | · | · | · | ·
CC(=O)c1n[nH]nc1Nc1nc(C)cc(C)n1 | · | -0.24 | -0.0584 | -1.9 | · | -0.092 | · | ·
Cc1cccc(/C(N)=N/OC(=O)CCc2ccccc2)c1 | 1.0 | · | · | · | · | · | · | ·
C=CCc1cccc2cc(C(=O)OCC(=O)c3ccccc3)c(=O)oc12 | -2.0 | · | · | · | · | · | · | ·
COc1ccccc1CNc1ccc(N2CCCCC2)cc1 | 8.0 | 0.93 | -0.00244 | 21.3 | 5.8 | -4.38* | 318* | 244
CCn1c(SCC(=O)O)nnc1C1CCCCC1 | -5.0 | -0.21 | -0.82 | -13.8 | 8.8 | -4.69* | 562 | 178
